Active and inactive are the calls of the source. Bounds are passed on as bounds.

Seven molecules from ChEMBL document CHEMBL4715832, “Isoquinoline-based biaryls as a robust scaffold for microtubule inhibitors” (Eur J Med Chem, 2020) can be followed below.

The species named for one data set is Homo sapiens. As to the kind of experiment: Inhibition of porcine tubulin polymerization at 16 uM preincubated for 10 mins followed by GTP addition by turbidimetric method. Put shortly: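 Purified porcine brain tubulin (99% purity) pre-incubated 10 min at 37 °C with compound at 16 µM in buffer containing 3% DMSO and 10% glycerol. Polymerisation started at time zero by adding GTP to 1 mM. Absorbance at 340 nm followed over time at 37 °C as the turbidity read-out.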

The test system of data set [1] is HeLa. Description: Antiproliferative activity against human HeLa cells assessed as reduction in cell growth after 48 hrs by resazurin dye based fluorescence assay. In kind it is functional. Put shortly: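 HeLa cells grown in DMEM with 10% FCS and penicillin/streptomycin, 37 °C, 5% CO2. Seeded 5,000 cells/well, treated 24 h later with DMSO 1% final, then incubated 48 h. Resazurin reduction to resorufin measured over 3 h at 37 °C by fluorescence (ex 544/em 590 nm). Normalised to cosolvent control (100%) and cell-free wells (0%). Means of at least three independent experiments.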

For data set [2], the target named is T1, hERG (KCNH2) (Homo sapiens, UniProt Q12809). Description: Inhibition of human ERG at 1 uM by fluorescence polarization assay relative to control. Summed up: (§1)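 hERG channel inhibition measured with a fluorescence polarisation reporter assay, applied to the dephosphorylated phenol.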
T1 sequence (Q12809 whole entry): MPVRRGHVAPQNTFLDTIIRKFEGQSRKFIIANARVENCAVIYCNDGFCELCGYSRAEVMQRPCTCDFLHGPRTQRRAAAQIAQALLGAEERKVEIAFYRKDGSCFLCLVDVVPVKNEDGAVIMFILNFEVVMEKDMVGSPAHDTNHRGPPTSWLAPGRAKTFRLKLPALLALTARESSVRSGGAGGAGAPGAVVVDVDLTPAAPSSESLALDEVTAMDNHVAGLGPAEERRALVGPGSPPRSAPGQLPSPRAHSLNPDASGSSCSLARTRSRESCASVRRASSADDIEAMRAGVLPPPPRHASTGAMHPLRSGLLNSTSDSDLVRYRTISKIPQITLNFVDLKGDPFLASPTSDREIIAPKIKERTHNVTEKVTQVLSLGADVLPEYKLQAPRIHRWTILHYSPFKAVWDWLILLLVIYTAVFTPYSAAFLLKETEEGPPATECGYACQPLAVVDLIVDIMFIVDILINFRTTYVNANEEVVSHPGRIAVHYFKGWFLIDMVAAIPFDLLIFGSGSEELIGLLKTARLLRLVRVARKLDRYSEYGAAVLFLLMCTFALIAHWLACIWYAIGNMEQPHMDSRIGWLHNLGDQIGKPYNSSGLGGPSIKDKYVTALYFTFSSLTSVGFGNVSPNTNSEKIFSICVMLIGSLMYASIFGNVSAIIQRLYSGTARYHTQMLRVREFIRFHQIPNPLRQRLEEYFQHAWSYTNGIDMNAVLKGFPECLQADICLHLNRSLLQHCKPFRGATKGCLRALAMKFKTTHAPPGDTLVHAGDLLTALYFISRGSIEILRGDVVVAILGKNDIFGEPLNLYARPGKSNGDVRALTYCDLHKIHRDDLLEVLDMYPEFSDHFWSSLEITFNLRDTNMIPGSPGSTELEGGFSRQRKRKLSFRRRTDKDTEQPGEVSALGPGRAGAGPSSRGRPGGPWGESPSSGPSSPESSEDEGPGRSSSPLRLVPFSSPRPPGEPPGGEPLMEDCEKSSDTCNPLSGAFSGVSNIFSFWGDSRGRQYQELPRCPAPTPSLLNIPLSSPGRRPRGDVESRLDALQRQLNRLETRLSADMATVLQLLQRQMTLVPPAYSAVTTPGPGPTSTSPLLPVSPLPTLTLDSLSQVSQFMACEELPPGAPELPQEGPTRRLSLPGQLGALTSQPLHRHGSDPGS
The nature of data set [3]: Half life in human liver microsomes at 2 uM. In kind it is ADME, Microsome. (Microsomes from liver hold many membrane-bound enzymes, among them those of drug oxidation.)
Another data set addresses CYP3A4 (Homo sapiens, UniProt P08684). As to the kind of experiment: Inhibition of human CYP3A4 at 10 uM relative to control. The format is ADME. Summed up: (§2)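 Inhibition measured against five human cytochrome P450 isoforms, with test compound at 10 µM, applied as the dephosphorylated phenol.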
A short description of data set [4]: Stability in human liver microsomes assessed as parent compound remaining at 2 uM measured immediately in presence of cofactor. In kind it is ADME, Microsome. The settings on record: read-out: Stabilty.
In the next data set the target is CYP2C9 (Homo sapiens, UniProt P11712). Description: Inhibition of human CYP2C9 at 10 uM relative to control. The format is ADME. Summed up:
as §2

Data set [5] deals with liver microsomes (Mus musculus). Description: Stability in mouse liver microsomes assessed as parent compound remaining at 2 uM measured after 30 mins in presence of cofactor. As to conditions: read-out: Stabilty.
For data set [6] the test system is unchanged. Description: Stability in mouse liver microsomes assessed as parent compound remaining at 2 uM measured immediately in presence of cofactor. As to conditions: read-out: Stabilty.
The next data set concerns the target CYP2D6 (Homo sapiens, UniProt P10635). Description: Inhibition of human CYP2D6 at 10 uM relative to control. The format is ADME. Put shortly:
as §2

Data set [7] can be described thus: Stability in human liver microsomes assessed as parent compound remaining at 2 uM measured after 40 mins in absence of cofactor. As to conditions: read-out: Stabilty. In kind it is ADME, Microsome.
Data set [8] is described as follows: Stability in human liver microsomes assessed as parent compound remaining at 2 uM measured after 30 mins in presence of cofactor. The format is ADME, Microsome. As to conditions: read-out: Stabilty.
The target in data set [9] is T1, hERG (KCNH2). As to the kind of experiment: Inhibition of human ERG at 5 uM by fluorescence polarization assay relative to control. Summed up: as §1
For orientation: Fluorescence polarisation rises when a labelled molecule tumbles more slowly, as on binding a larger partner.

Data set [10] can be described thus: Stability in human liver microsomes assessed as parent compound remaining at 2 uM measured after 10 mins in presence of cofactor. As to conditions: read-out: Stabilty. In kind it is ADME, Microsome.
A further data set addresses CYP2C19 (Homo sapiens, UniProt P33261). Description: Inhibition of human CYP2C19 at 10 uM relative to control. In kind it is ADME. Summed up:
as §2

Data set [11] concerns liver microsomes (Mus musculus). As to the kind of experiment: Stability in mouse liver microsomes assessed as parent compound remaining at 2 uM measured after 20 mins in presence of cofactor. The settings on record: read-out: Stabilty.
Data set [12] has as its target T1, hERG (KCNH2). Description: Inhibition of human ERG at 25 uM by fluorescence polarization assay relative to control. Summed up: as §1
The subject of data set [13] is liver microsomes (Mus musculus). Description: Stability in mouse liver microsomes assessed as parent compound remaining at 2 uM measured immediately in absence of cofactor. As to conditions: read-out: Stabilty.
Another data set addresses T2, CYP1A2 (Homo sapiens, UniProt P05177).
T2 sequence (P05177 whole entry): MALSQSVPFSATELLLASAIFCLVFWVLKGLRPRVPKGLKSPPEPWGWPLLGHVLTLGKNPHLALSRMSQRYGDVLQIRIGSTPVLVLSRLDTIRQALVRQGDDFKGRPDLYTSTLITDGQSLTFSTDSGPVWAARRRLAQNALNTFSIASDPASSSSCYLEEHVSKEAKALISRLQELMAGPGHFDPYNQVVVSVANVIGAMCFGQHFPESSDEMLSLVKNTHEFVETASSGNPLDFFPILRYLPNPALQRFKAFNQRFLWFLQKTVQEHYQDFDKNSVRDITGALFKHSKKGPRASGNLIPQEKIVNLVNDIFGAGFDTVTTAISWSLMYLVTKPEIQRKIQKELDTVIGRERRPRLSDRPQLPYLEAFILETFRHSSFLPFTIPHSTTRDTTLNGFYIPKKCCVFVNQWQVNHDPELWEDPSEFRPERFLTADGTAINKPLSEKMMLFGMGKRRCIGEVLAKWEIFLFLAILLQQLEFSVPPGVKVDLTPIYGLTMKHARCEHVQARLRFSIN
Description: Inhibition of human CYP1A2 at 10 uM relative to control. In kind it is ADME. Summed up: as §2

In data set [14] the test system is liver microsomes (Mus musculus). As to the kind of experiment: Stability in mouse liver microsomes assessed as parent compound remaining at 2 uM measured after 10 mins in presence of cofactor. The settings on record: read-out: Stabilty.
Data set [15] is described as follows: Stability in human liver microsomes assessed as parent compound remaining at 2 uM measured after 40 mins in presence of cofactor. In kind it is ADME, Microsome. As to conditions: read-out: Stabilty.
In data set [16] the test system is liver microsomes (Mus musculus). Description: Half life in mouse liver microsomes at 2 uM.
The nature of data set [17]: Stability in human liver microsomes assessed as parent compound remaining at 2 uM measured after 20 mins in presence of cofactor. The settings on record: read-out: Stabilty. The format is ADME, Microsome.
Data set [18] is described as follows: Stability in human liver microsomes assessed as parent compound remaining at 2 uM measured immediately in absence of cofactor. In kind it is ADME, Microsome. As to conditions: read-out: Stabilty.
In data set [19] the test system is liver microsomes (Mus musculus). As to the kind of experiment: Stability in mouse liver microsomes assessed as parent compound remaining at 2 uM measured after 40 mins in presence of cofactor. As to conditions: read-out: Stabilty.
Data set [20] has the same test system. Description: Stability in mouse liver microsomes assessed as parent compound remaining at 2 uM measured after 40 mins in absence of cofactor. The settings on record: read-out: Stabilty.
The next data set has as its system HL-60. As to the kind of experiment: Antiproliferative activity against human HL-60 cells assessed as reduction in cell growth after 24 hrs by MTT assay. In kind it is functional, cell-based. The settings on record: HL-60, 24 h. Put shortly: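 HL-60 cells grown in RPMI 1640 with 10% FCS, no antibiotics, 37 °C, 5% CO2. Seeded 9,000 cells/well, treated 24 h later with DMSO cosolvent at 1% final. After 24 h, MTT 0.5 mg/mL for 2 h, absorbance read. Normalised to cosolvent control (100%) and Triton X-100-treated cells (0%). Means of at least three independent experiments.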
A general note: Tetrazolium dyes change colour on reduction, which living cells bring about.

The test system of data set [21] is HeLa. As to the kind of experiment: Induction of microtubule network depolymerization in human HeLa cells after 24 hrs by immunofluorescence staining based confocal microscopic analysis. The format is cell-based. Put shortly:
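HeLa cells seeded on glass coverslips (50,000 cells/well), allowed to adhere 18 h, then treated 24 h. Fixed with 0.5% glutaraldehyde, quenched with 0.1% NaBH4, blocked with PBS + 10% FCS. Stained with rabbit anti-alpha-tubulin (1:400, 1 h), then Alexa Fluor 488 anti-rabbit secondary, with DAPI nuclear counterstain. Imaged by confocal microscopy, including z-stack projections.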

A further data set deals with tubulin (Sus scrofa). Description: Inhibition of porcine tubulin polymerization at 20 uM preincubated for 10 mins followed by GTP addition by turbidimetric method.

Chain of CYP2C9 (P11712 whole entry): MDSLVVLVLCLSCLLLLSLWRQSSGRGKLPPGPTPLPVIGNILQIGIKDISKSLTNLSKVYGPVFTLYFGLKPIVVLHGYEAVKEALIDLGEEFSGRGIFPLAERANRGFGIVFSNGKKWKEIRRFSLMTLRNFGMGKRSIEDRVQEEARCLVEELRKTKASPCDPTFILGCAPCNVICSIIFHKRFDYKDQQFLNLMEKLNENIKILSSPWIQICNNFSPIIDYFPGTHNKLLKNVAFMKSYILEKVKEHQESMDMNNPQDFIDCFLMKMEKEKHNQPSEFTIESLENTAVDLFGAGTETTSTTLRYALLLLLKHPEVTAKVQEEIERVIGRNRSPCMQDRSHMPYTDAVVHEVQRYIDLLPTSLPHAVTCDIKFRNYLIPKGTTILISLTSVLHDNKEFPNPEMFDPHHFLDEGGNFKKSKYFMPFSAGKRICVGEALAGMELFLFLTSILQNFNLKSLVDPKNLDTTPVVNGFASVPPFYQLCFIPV
Chain of CYP2C19 (P33261 whole entry): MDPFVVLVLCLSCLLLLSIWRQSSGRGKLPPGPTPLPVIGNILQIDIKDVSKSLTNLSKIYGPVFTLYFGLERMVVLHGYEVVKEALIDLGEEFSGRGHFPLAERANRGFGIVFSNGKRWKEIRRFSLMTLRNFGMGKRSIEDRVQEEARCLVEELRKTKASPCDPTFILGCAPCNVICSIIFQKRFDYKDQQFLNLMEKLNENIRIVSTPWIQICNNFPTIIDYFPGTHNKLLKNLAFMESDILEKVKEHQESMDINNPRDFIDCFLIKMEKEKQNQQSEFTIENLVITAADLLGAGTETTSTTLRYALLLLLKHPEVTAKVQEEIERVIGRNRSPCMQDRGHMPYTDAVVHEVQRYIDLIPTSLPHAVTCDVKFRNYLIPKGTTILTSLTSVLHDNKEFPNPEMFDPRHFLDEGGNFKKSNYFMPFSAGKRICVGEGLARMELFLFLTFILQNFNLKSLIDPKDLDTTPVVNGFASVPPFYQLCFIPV
Chain of CYP2D6 (P10635 whole entry): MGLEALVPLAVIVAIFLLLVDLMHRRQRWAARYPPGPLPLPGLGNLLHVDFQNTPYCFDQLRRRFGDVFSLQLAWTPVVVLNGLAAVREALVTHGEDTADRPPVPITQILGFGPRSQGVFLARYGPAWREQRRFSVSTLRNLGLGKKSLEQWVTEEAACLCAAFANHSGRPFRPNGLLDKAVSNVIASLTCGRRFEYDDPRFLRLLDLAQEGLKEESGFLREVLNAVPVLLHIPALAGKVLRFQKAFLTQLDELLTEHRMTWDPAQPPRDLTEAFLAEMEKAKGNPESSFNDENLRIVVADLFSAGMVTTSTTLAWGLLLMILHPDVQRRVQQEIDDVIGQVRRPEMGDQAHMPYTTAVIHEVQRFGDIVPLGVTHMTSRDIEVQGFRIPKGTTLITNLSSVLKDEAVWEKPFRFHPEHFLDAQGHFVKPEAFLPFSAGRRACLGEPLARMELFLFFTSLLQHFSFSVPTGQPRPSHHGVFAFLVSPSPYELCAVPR
Chain of CYP3A4 (P08684 whole entry, canonical isoform): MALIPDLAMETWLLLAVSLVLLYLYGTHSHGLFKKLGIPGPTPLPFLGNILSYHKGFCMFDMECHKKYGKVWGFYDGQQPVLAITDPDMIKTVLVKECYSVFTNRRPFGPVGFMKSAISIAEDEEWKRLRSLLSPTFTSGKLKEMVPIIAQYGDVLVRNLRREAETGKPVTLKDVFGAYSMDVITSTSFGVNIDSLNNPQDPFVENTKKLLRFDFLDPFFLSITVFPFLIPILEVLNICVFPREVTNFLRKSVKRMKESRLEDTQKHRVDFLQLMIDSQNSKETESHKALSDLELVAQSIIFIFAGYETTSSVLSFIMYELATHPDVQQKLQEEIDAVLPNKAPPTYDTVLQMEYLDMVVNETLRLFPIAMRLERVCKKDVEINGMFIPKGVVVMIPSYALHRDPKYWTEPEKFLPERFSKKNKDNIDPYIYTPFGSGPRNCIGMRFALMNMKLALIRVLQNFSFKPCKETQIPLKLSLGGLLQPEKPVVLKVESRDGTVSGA

A word on the inhibition: it is the change of the read-out against control, counted positive when it falls. For the molecule `COc1cc2c(c(OC)c1OC)-c1ccc(OC)c(=O)cc1[C@@H](NC(C)=O)CC2`, in the data set filed under Homo sapiens, the inhibition entry is “Active”.
What is called EC50 is the concentration at which the effect is half-maximal. In the case of `COC(=O)Nc1nc2cc(C(=O)c3cccs3)ccc2[nH]1` [NOCODAZOLE], the EC50 in the data set on HeLa [1] was 40 nM.
As a reminder, the half-life is the time needed for the level to fall by half in the phase considered. Take `COc1cc2c(-c3cc(OC)c(OC)c(OC)c3)nccc2cc1O`: the inhibition at 1 µM against hERG (KCNH2) [2] is -3%. The half-life at 2 µM in data set [3] was determined as 1.13 h; in data set [16] it was 1.12 h. Also, the inhibition at 10 µM at CYP3A4 was 13%; against CYP2C9 it was 16%; against CYP2D6 it was 19%; against CYP2C19 it was -49%; against CYP1A2, -4%. The remaining at 0 min, 2 µM in data set [4], in data set [6], in [13] and in data set [18] was 100% in each case. Moreover, the remaining at 0.5 h, 2 µM came out at 73% in data set [5] and 75% in data set [8]. Further, in the data set on HeLa [1], the Activity entry is “Dose-dependent effect”. The EC50 with HeLa [1] turned out to be 120 nM; with HL-60 it was 340 nM. Also, the remaining at 40 min, 2 µM was 98% in [7], 69% in data set [15], 67% in [19] and 105% in [20]. In addition, the inhibition at 5 µM at hERG (KCNH2) [9] is -18%. Moreover, the remaining at 10 min, 2 µM in data set [10] was 99%; in data set [14] it was 93%. Also, the remaining at 20 min, 2 µM in data set [11] was determined as 82%; in data set [17], 84%. Also, the inhibition at 25 µM at hERG (KCNH2) [12] is -5%.
Regarding `COc1ccc(C(=O)c2nccc3c(OC)c(OC)c(OC)cc23)cc1`, the 50% effective concentration (EC50) with HeLa [1] was above 80000 nM.
In the case of `COc1cc2ccnc(-c3cc(OC)c(OC)c(OC)c3)c2cc1OC`, in the data set with HeLa [1], the EC50 was above 20000 nM. Besides, the Activity result with HeLa [21] was “Dose-dependent effect”.
For `COc1cc(-c2nccc3c(OC)c(OC)c(OC)cc23)ccc1OP(=O)(O)O`, the EC50 in the data set on HeLa [1] and with HL-60 was above 100000 nM throughout.
For `COc1cc2c(-c3cc(OC)c(OC)c(OC)c3)nccc2cc1F`, the Activity entry in the data set with HeLa [1] and in the data set on HeLa [21] was “Dose-dependent effect” each time. Also, the EC50 with HeLa [1] came to 280 nM. Also, the inhibition result in the data set with tubulin (Sus scrofa) is “Active”.
